Measurements published in ChEMBL document CHEMBL3124823, “1,2,3-Triazole-containing derivatives of rupestonic acid: click-chemical synthesis and antiviral activities against influenza viruses” (Eur J Med Chem, 2014).
Converted amounts (≈) assume the structure as drawn.

Tests used:
[1] = Selectivity index, ratio of TC50 for MDCK cells to IC50 for Influenza B virus jifang/13/97; assay type: toxicity, cell-based; settings: dog, read-out: Selectivity Index
Procedure, shortened: (§1)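 Selectivity index = TC50 (MDCK, 48 h visual cytotoxicity) / IC50 from the 40 h CPE-inhibition assay for the given strain.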

Influenza B virus [2] = test: Antiviral activity against Influenza B virus jifang/13/97 infected in MDCK cells assessed as inhibition of virus-induced cytopathicity after 40 hrs; assay type: functional, organism-based; settings: jifang/13/97, MDCK
Procedure, shortened: (§2)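 CPE reduction in MDCK cells: cells grown 24 h at 37 °C, 5% CO2, then infected and held 2 h at 37 °C before the inoculum was removed. Threefold serial drug dilutions (8 levels from 20 mg/mL DMSO stocks) were added and incubated 40 h at 37 °C. CPE inhibition was scored against cell and virus controls to give IC50. Ribavirin and oseltamivir were the controls.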

Influenza A virus [3] = test: Antiviral activity against Influenza A virus A/hanfang/359/95(H3N2) infected in MDCK cells assessed as inhibition of virus-induced cytopathicity after 40 hrs; assay type: functional, organism-based; procedure, shortened: as §2
[4] = Selectivity index, ratio of TC50 for MDCK cells to IC50 for Influenza A virus (A/FM/1/1947(H1N1)); assay type: toxicity, cell-based; settings: dog, read-out: Selectivity Index; procedure, shortened: as §1
Influenza A virus [5] = test: Antiviral activity against Influenza A virus (A/FM/1/1947(H1N1)) infected in MDCK cells assessed as inhibition of virus-induced cytopathicity after 40 hrs; assay type: functional, organism-based; settings: A/Fort Monmouth/1/1947(H1N1); procedure, shortened: as §2
[6] = Cytotoxicity against MDCK cells after 48 hrs; assay type: cell-based, Canis lupus familiaris; settings: dog, read-out: TC50
Procedure, shortened: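 MDCK cells seeded at 25000 per well and cultured 24 h at 37 °C, 5% CO2. Threefold dilutions were added to the monolayer and culture continued 48 h. Cytopathic changes were recorded by observation, and TC50 was calculated by the Reed & Muench method.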

Influenza B virus [7] = test: Antiviral activity against Influenza B virus jifang/13/97 infected in MDCK cells assessed as inhibition of plaque formation after 3 to 4 days by crystal violet staining-based assay; assay type: functional, organism-based; settings: jifang/13/97, MDCK
Procedure, shortened: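 Plaque reduction: MDCK monolayers in 12-well plates were PBS-washed and infected with influenza B in trypsin-free maintenance medium for 2 h at 37 °C, 5% CO2. Inoculum was removed and the cells washed three times. A 1.5% agarose/MEM overlay with trypsin (2 μg/ml) and drug was added. After 3-4 days, crystal violet (0.5%) plaque counts against no-drug wells gave IC50 by Reed & Muench. Ribavirin was the control.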

Influenza B virus [8] = test: Ratio of ribavirin IC50 to compound IC50 for Influenza B virus jifang/13/97 infected in MDCK cells; assay type: functional
[9] = Selectivity index, ratio of TC50 for MDCK cells to IC50 for Influenza A virus (A/Tianjinjinnan/15/2009/H1N1); assay type: toxicity, cell-based; settings: dog, read-out: Selectivity Index; procedure, shortened: as §1
[10] = Selectivity index, ratio of TC50 for MDCK cells to IC50 for Influenza A virus A/hanfang/359/95(H3N2); assay type: toxicity, cell-based; settings: dog, read-out: Selectivity Index; procedure, shortened: as §1

SMILES	selectivity ratio [1]	IC50 (Influenza B virus [2]) [µg/mL]	IC50 (Influenza A virus [3]) [µg/mL]	selectivity ratio [4]	IC50 (Influenza A virus [5]) [µg/mL]	CC50 at 48 h [6] [µg/mL]	IC50 (Influenza B virus [7]) [µg/mL]	Ratio IC50 (Influenza B virus [8])	selectivity ratio [9]	selectivity ratio [10]
C=C(C(=O)NCc1cn(Cc2ccc(C)cc2)nn1)[C@@H]1CC[C@H](C)[C@@H]2CC(=O)C(C)=C2C1	8.25	11.8 (≈ 27.2 µM)	> 22.2	5.91	17.5 (≈ 40.5 µM)	96.2 (≈ 222 µM)				
C=C(C(=O)OCc1cn(Cc2ccc(Cl)c(Cl)c2)nn1)[C@@H]1CC[C@H](C)[C@@H]2CC(=O)C(C)=C2C1		> 7.41	> 7.41		> 7.41	22.2 (≈ 45.5 µM)				
C=C(C(=O)OCc1cn(Cc2ccccc2)nn1)[C@@H]1CC[C@H](C)[C@@H]2CC(=O)C(C)=C2C1	≥ 3.9	≥ 7.41	> 7.41		> 7.41	28.6 (≈ 68.2 µM)				
C=C(C(=O)NCc1cn(Cc2ccc(F)cc2)nn1)[C@@H]1CC[C@H](C)[C@@H]2CC(=O)C(C)=C2C1	43.8	3.92 (≈ 8.98 µM)	> 66.7		≥ 66.7	116 (≈ 265 µM)	0.73 (≈ 1.67 µM)	>4		
C=C(C(=O)OCc1cn(Cc2ccc(OC)cc2)nn1)[C@@H]1CC[C@H](C)[C@@H]2CC(=O)C(C)=C2C1	≥ 2.1	≥ 22.2	> 22.2	2.68	19.7 (≈ 43.9 µM)	46.2 (≈ 103 µM)			2.08	
C=C(C(=O)NCc1cn(Cc2ccccc2C)nn1)[C@@H]1CC[C@H](C)[C@@H]2CC(=O)C(C)=C2C1	4.55	15 (≈ 34.7 µM)	> 22.2		> 22.2	66.7 (≈ 154 µM)				
C=C(C(=O)NCc1cn(Cc2ccccc2Cl)nn1)[C@@H]1CC[C@H](C)[C@@H]2CC(=O)C(C)=C2C1	22.5	1.71 (≈ 3.77 µM)	> 7.41		> 7.41	38.5 (≈ 85 µM)	0.21 (≈ 0.464 µM)	>4		
C=C(C(=O)OCc1cn(Cc2cccc(OC)c2)nn1)[C@@H]1CC[C@H](C)[C@@H]2CC(=O)C(C)=C2C1		> 22.2	> 22.2		> 22.2	96.2 (≈ 214 µM)				
C=C(C(=O)OCc1cn(C2C=CCCC2)nn1)[C@@H]1CC[C@H](C)[C@@H]2CC(=O)C(C)=C2C1 (some centres undefined)	≥ 4.3	≥ 5.14	> 7.41	8	2.82 (≈ 6.89 µM)	22.2 (≈ 54.3 µM)	3.28 (≈ 8.01 µM)			
C=C(C(=O)OCc1cn(Cc2cccc(F)c2)nn1)[C@@H]1CC[C@H](C)[C@@H]2CC(=O)C(C)=C2C1	≥ 4.3	≥ 22.2	> 22.2		> 22.2	96.2 (≈ 220 µM)				
C=C(C(=O)OCc1cn(Cc2ccc(Cl)cc2)nn1)[C@@H]1CC[C@H](C)[C@@H]2CC(=O)C(C)=C2C1	5.2	12.8 (≈ 28.3 µM)	> 22.2		> 22.2	66.7 (≈ 147 µM)				
C=C(C(=O)OCc1cn(Cc2ccc(C)cc2)nn1)[C@@H]1CC[C@H](C)[C@@H]2CC(=O)C(C)=C2C1	≥ 4.32	≥ 22.2	> 22.2		> 22.2	96.2 (≈ 222 µM)				
C=C(C(=O)NCc1cn(C2CCCCC2)nn1)[C@@H]1CC[C@H](C)[C@@H]2CC(=O)C(C)=C2C1	1.95	19.7 (≈ 48.1 µM)	> 7.41		> 7.41	38.5 (≈ 93.7 µM)			1.73	
C=C(C(=O)NCc1cn(Cc2cccc(OC)c2)nn1)[C@@H]1CC[C@H](C)[C@@H]2CC(=O)C(C)=C2C1	3.45	19.7 (≈ 44 µM)	> 22.2	5.2	12.8 (≈ 28.6 µM)	66.7 (≈ 149 µM)				
C=C(C(=O)NCc1cn(Cc2ccc(Cl)c(Cl)c2)nn1)[C@@H]1CC[C@H](C)[C@@H]2CC(=O)C(C)=C2C1	9.9	6.79 (≈ 13.9 µM)	17.5 (≈ 35.9 µM)		≥ 17.2	66.7 (≈ 137 µM)		>4	3	4.1
C=C(C(=O)NCc1cn(Cc2cccc(Cl)c2)nn1)[C@@H]1CC[C@H](C)[C@@H]2CC(=O)C(C)=C2C1	3.9	7.41 (≈ 16.4 µM)	> 7.41		> 7.41	28.6 (≈ 63.2 µM)		>4		

SMILES	selectivity ratio [1]	IC50 (Influenza B virus [2]) [µg/mL]	IC50 (Influenza A virus [3]) [µg/mL]	selectivity ratio [4]	IC50 (Influenza A virus [5]) [µg/mL]	CC50 at 48 h [6] [µg/mL]	IC50 (Influenza B virus [7]) [µg/mL]	Ratio IC50 (Influenza B virus [8])	selectivity ratio [9]	selectivity ratio [10]
C=C(C(=O)NCc1cn(C2C=CCCC2)nn1)[C@@H]1CC[C@H](C)[C@@H]2CC(=O)C(C)=C2C1 (some centres undefined)	7.85	13.4 (≈ 32.8 µM)	> 22.2	9.86	9.75 (≈ 23.9 µM)	96.2 (≈ 235 µM)			4.96	
C=C(C(=O)OCc1cn(Cc2ccc(F)cc2)nn1)[C@@H]1CC[C@H](C)[C@@H]2CC(=O)C(C)=C2C1	9.1	8.98 (≈ 20.5 µM)	> 22.2		> 22.2	66.7 (≈ 152 µM)				
C=C(C(=O)NCc1cn(Cc2cccc(F)c2)nn1)[C@@H]1CC[C@H](C)[C@@H]2CC(=O)C(C)=C2C1	14.3	4.71 (≈ 10.8 µM)	> 22.2		> 22.2	66.7 (≈ 153 µM)		>4		
CCOC(=O)C1=C[C@@H](OC(CC)CC)[C@H](NC(C)=O)[C@@H](N)C1 [OSELTAMIVIR]			1 (≈ 3.2 µM)	448	2.81 (≈ 8.99 µM)	1260 (≈ 4030 µM)				1240
C=C(C(=O)NCc1cn(Cc2ccccc2)nn1)[C@@H]1CC[C@H](C)[C@@H]2CC(=O)C(C)=C2C1	12.2	11.3 (≈ 27 µM)	> 22.2	5.58	17.2 (≈ 41.2 µM)	96.2 (≈ 230 µM)				
C=C(C(=O)OCc1cn(Cc2cccc(Cl)c2)nn1)[C@@H]1CC[C@H](C)[C@@H]2CC(=O)C(C)=C2C1	2.1	66.7 (≈ 147 µM)	> 66.7		≥ 66.7	139 (≈ 305 µM)				
C=C(C(=O)NCc1cn(Cc2ccccc2F)nn1)[C@@H]1CC[C@H](C)[C@@H]2CC(=O)C(C)=C2C1		> 66.7	> 66.7		> 66.7	116 (≈ 265 µM)				
C=C(C(=O)OCc1cn(Cc2ccccc2Cl)nn1)[C@@H]1CC[C@H](C)[C@@H]2CC(=O)C(C)=C2C1	10.4	14.8 (≈ 32.6 µM)	40.2 (≈ 88.5 µM)		> 66.7	115 (≈ 254 µM)			1.98	3.31
C=C(C(=O)NCc1cn(Cc2ccc(OC)cc2)nn1)[C@@H]1CC[C@H](C)[C@@H]2CC(=O)C(C)=C2C1	8.25	11.8 (≈ 26.2 µM)	> 22.2	10.5	14 (≈ 31.2 µM)	96.2 (≈ 214 µM)				
C=C(C(=O)NCc1cn(Cc2cccc(C)c2)nn1)[C@@H]1CC[C@H](C)[C@@H]2CC(=O)C(C)=C2C1	5.7	11.8 (≈ 27.2 µM)	> 22.2		> 22.2	66.7 (≈ 154 µM)				
C=C(C(=O)NCc1cn(Cc2ccc(Cl)cc2)nn1)[C@@H]1CC[C@H](C)[C@@H]2CC(=O)C(C)=C2C1	8.55	2.09 (≈ 4.61 µM)	> 2.47		> 2.47	17.2 (≈ 38.1 µM)		>4		
C=C(C(=O)OCc1cn(Cc2cccc(C)c2)nn1)[C@@H]1CC[C@H](C)[C@@H]2CC(=O)C(C)=C2C1	≥ 4	≥ 9.54	> 22.2	3.76	12.3 (≈ 28.4 µM)	38.5 (≈ 88.8 µM)			1.98	
C=C(C(=O)OCc1cn(Cc2ccccc2C)nn1)[C@@H]1CC[C@H](C)[C@@H]2CC(=O)C(C)=C2C1	2.55	18.8 (≈ 43.4 µM)	> 22.2		> 22.2	46.2 (≈ 107 µM)				
C=C(C(=O)OCc1cn(Cc2ccccc2F)nn1)[C@@H]1CC[C@H](C)[C@@H]2CC(=O)C(C)=C2C1	29.7	2.26 (≈ 5.17 µM)	> 22.2		> 22.2	66.7 (≈ 152 µM)	0.91 (≈ 2.08 µM)	>4		
C=C(C(=O)O)[C@@H]1CC[C@H](C)[C@@H]2CC(=O)C(C)=C2C1 [PECHUELOIC ACID]	> 4030	181 (≈ 727 µM)		> 111	4650 (≈ 18700 µM)	248 (≈ 999 µM)			> 1340	25.8
C=C(C(=O)OCc1cn(C2CCCCC2)nn1)[C@@H]1CC[C@H](C)[C@@H]2CC(=O)C(C)=C2C1	6.5	18.5 (≈ 45 µM)	≥ 66.7	1.73	66.7 (≈ 162 µM)	115 (≈ 281 µM)			1.98	≥ 1.73
